This is an account of results in PMC12316956 (Scientific Reports, 2025).

For data set [1] the following is noted: 80% T>IC50, 5 mg/kg, single oral, rats.
For a further data set, the system named is PC-9 cells. The note with it: PC-9 lung cancer cell line; cited from earlier work.
For data set [2] the following is noted: humans; cited from earlier work.
The next data set has as its system prostaglandin E2 (PGE2). Conditions: read-out: IC50 for PGE2; in vitro; ref Park et al.[47]; cited from earlier work.
Data set [3] in a line: Pharmacokinetic study 2: oral compound K, single or 4 wks, in rats. The note with it: AUC 4 wks / AUC single. The format is in vivo, Sprague Dawley rats. The method in brief:
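Male SD rats (n = 5/group; 7 wk old for single dosing, 4 wk for 4 wks) got test compound in PBS by oral gavage at 5 or 10 mg/kg/day, single dose or 4 wks. Tail-vein plasma was sampled 0–24 h and assayed by LC-MS/MS. One-compartment model; AUC by trapezoids; Tmax as median (range). Accumulation factor = AUC(0−t) repeated / AUC(0−t) single at the same dose.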

The next data set concerns nitric oxide (NO). The note with it: read-out: IC50 for NO; in vitro; ref Park et al.[47]; cited from earlier work.
The format of data set [4] is in vivo, Sprague Dawley rats. The note with it: for accumulation factor: rats. The method in brief: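 Male SD rats (n = 5/group) were 7 wk old for the single dose, 6 wk for 2 wks, and 4 wk for 4 or 8 wks. They received KRG in PBS, 2 g/kg/day PO. Tail-vein blood was drawn 0–96 h after the last dose and spun 13,700 x g for 15 min; plasma was stored at −80 °C. Rb1, Rd and compound K were measured by LC-MS/MS with berberine as internal standard. Non-compartmental analysis was used; Tmax is reported as median (range).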

The conditions of data set [5]: rats, same dose level; cited from earlier work.
Another data set has as its system A549. Conditions: A549 lung cancer cell line; cited from earlier work.
Setting [6] is: male, Sprague-Dawley, rat, plasma, po, 2 g/kg.
[7] abbreviates: KRG 2 g/kg oral, 2 wks vs single (AUC ratio).

Like-named read-outs stand apart in the source and are kept apart here. Bounds are passed on as bounds.

Take `CC(C)=CCC[C@](C)(O[C@@H]1O[C@H](CO)[C@@H](O)[C@H](O)[C@H]1O)[C@H]1CC[C@]2(C)[C@@H]1[C@H](O)C[C@@H]1[C@@]3(C)CC[C@H](O)C(C)(C)[C@@H]3CC[C@]12C` [Compound K, compound K]: the results for the Calculated dosing interval in data set [1] (NO (IC50 12 µM)) and in [1] (PGE2 (IC50 4 µM)) were approximately 7 h and approximately 18 h, respectively. The “in vitro IC50, antitumor activity” value with PC-9 cells is 14.46 µg/mL; in the data set with A549, 16.11 µg/mL. For the same compound, in data set [2], the “time of appearance in plasma after consuming ginseng lacking compound K” value was 8 h. Further, the IC50 in the data set with prostaglandin E2 (PGE2) is 4 µM; in the data set with nitric oxide (NO), 12 µM. Further, the accumulation factor is 4 in data set [3] (compound K oral 5 mg/kg) and 7 in data set [3] (compound K oral 10 mg/kg). Besides, the Cmax in [4] (rat plasma, KRG 2 g/kg oral, 4 wks) is 2.9 ng/mL; in data set [4] (rat plasma, KRG 2 g/kg oral, 8 wks) it was 2.3 ng/mL. Moreover, the oral bioavailability in [5] is 4%.

Take `CC(C)=CCC[C@](C)(O[C@@H]1O[C@H](CO[C@@H]2O[C@@H](CO)[C@H](O)[C@H]2O)[C@@H](O)[C@H](O)[C@H]1O)[C@H]1CC[C@]2(C)[C@@H]1[C@H](O)C[C@@H]1[C@@]3(C)CC[C@H](O[C@@H]4O[C@H](CO)[C@@H](O)[C@H](O)[C@H]4O[C@@H]4O[C@H](CO)[C@@H](O)[C@H](O)[C@H]4O)C(C)(C)[C@@H]3CC[C@]12C` [Rc, ginsenoside Rc]: in data set [2], the “time within which excreted in the urine” value is not above 3 h.

As to `CC(C)=CCC[C@](C)(O[C@@H]1O[C@H](CO)[C@@H](O)[C@H](O)[C@H]1O)[C@H]1CC[C@]2(C)[C@@H]1[C@H](O)C[C@@H]1[C@@]3(C)CC[C@H](O)C(C)(C)[C@@H]3[C@@H](O[C@@H]3O[C@H](CO)[C@@H](O)[C@H](O)[C@H]3O)C[C@]12C` [Rg1, ginsenoside Rg1], in [2], the “time within which excreted in the urine” value is recorded as not above 3 h.

In the case of `CC(C)=CCC[C@](C)(O[C@@H]1O[C@H](CO)[C@@H](O)[C@H](O)[C@H]1O)[C@H]1CC[C@]2(C)[C@@H]1[C@H](O)C[C@@H]1[C@@]3(C)CC[C@H](O[C@@H]4O[C@H](CO)[C@@H](O)[C@H](O)[C@H]4O[C@@H]4O[C@H](CO)[C@@H](O)[C@H](O)[C@H]4O)C(C)(C)[C@@H]3CC[C@]12C` [Rd, ginsenoside Rd], in data set [2], the “time within which excreted in the urine” value was not above 3 h. For the same compound, the concentration in data set [4] (setting [6]) peaked (Cmax) at 8.5 ng/mL. Further, the accumulation factor in data set [4] (setting [7]) is reported as 2.2; in [4] (KRG 2 g/kg oral, 8 wks vs single (AUC ratio)), 5.

Consider `CC(C)=CCC[C@](C)(O[C@@H]1O[C@H](CO[C@@H]2O[C@H](CO)[C@@H](O)[C@H](O)[C@H]2O)[C@@H](O)[C@H](O)[C@H]1O)[C@H]1CC[C@]2(C)[C@@H]1[C@H](O)C[C@@H]1[C@@]3(C)CC[C@H](O[C@@H]4O[C@H](CO)[C@@H](O)[C@H](O)[C@H]4O[C@@H]4O[C@H](CO)[C@@H](O)[C@H](O)[C@H]4O)C(C)(C)[C@@H]3CC[C@]12C` [Rb1, ginsenoside Rb1], for which the “time within which excreted in the urine” value in [2] is recorded as not above 3 h. In [4] (setting [6]), this compound registered a Cmax of 23.9 ng/mL and a Cmax at 8 wks of 68.3 ng/mL. The accumulation factor entry in [4] (setting [7]) was “approximately 3”.

In general, IC50 refers to the concentration that inhibits the measured activity by half. Usually Cmax stands for the peak of the concentration-time curve.
